One block for each molecule: values may come before it.
Assays:
[1] = The hypoglycemic activity in diabetic KK mice, activity expressed as % decrease in blood glucose (21h); format: functional, Mus musculus
Method in brief: (§1)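 Nonfasting diabetic KK mice, n = 3, received 1 mg/kg immediately after the first blood sampling and again 18 h later. Tail-vein plasma was taken 18 and 21 h after the first dose, and glucose was measured. Activity (%) = (control PG − treated PG)/control PG × 100; mean ± SEM.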

[2] = The hypoglycemic activity in diabetic KK mice, activity expressed as % decrease in blood glucose (18 h); format: functional, Mus musculus; method in brief: as §1
3T3-L1 = test: Stimulation of adipogenesis in 3T3-L1 cells is expressed as concentration equivalent to the [ 1-14C] uptake counts after treatment with 0.2 ug/mL troglitazone; format: functional, Mus musculus
Method in brief: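 Mouse 3T3-L1 preadipocytes were grown to confluence on collagen-coated wells, then given differentiation medium (5% FBS, 100 ng/mL insulin, 0.1 mM IBMX, dexamethasone) plus compound (DMSO 0.1% v/v final) for 4 days. This was followed by maintenance medium (5% FBS, insulin) for 2 days. Cells were then pulsed 1 h with 7.4 kBq/mL [1-14C]acetic acid, washed, and counted by scintillation.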

[3] = Area under the curve for fumarate salt was evaluated in F344 Rats.; format: ADME, organism-based; conditions: F344, rat, in vivo
Method in brief: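 Single oral dose of 25 mg/kg to F344 rats; AUC (µg·h/mL) reported as mean ± SEM, n = 3.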

Rattus norvegicus [4] = test: Relative wt in two week oral toxicity test in male F344/DuCrj rats after 50 mg/kg dose; format: functional
Method in brief: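 Seven-week-old male F344/DuCrj rats, n = 5/group; compound suspended in 0.5% carboxymethylcellulose sodium in water, given by gavage at 50 mg/kg for 2 weeks; controls got vehicle alone. At termination, ether anaesthesia and exsanguination via abdominal aorta; heart and major organs excised and weighed. Relative weight = organ weight/100 g final body weight; mean ± SE, Student's t-test vs control.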

Rattus norvegicus [5] = test: Heart wt absolute in two week oral toxicity test in male F344/DuCrj rats after 50 mg/kg dose; format: functional
Method in brief: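 Seven-week-old male rats, n = 5/group, dosed by gavage at 50 mg/kg for 2 weeks as a suspension in 0.5% carboxymethylcellulose sodium in water; controls received vehicle alone. At termination rats were ether-anaesthetized and exsanguinated via the abdominal aorta, and the heart was excised and weighed. Relative weight = absolute weight/100 g final body weight. Mean ± SE; Student's t-test against control.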

SMILES: CCOc1ccc2nc(COc3ccc(CC4SC(=O)NC4=O)cc3)n(C)c2n1 (centres undefined)
Decrease [1]: 23.6%
Decrease [2]: 29.7%
EC (3T3-L1): 0.078 µM

SMILES: Cn1c(COc2ccc(CC3SC(=O)NC3=O)cc2)nc2ccc(O)nc21 (centres undefined)
Decrease [1]: -3.2%
Decrease [2]: -30.6%
EC (3T3-L1): 1.98 µM

AUC [3]: 11900 ng·h/mL
SMILES: COc1ccc2nc(COc3ccc(CC4SC(=O)NC4=O)cc3)n(C)c2n1 (centres undefined)
Decrease [1]: 2.9%
Decrease [2]: 3.6%
EC (3T3-L1): 0.08 µM

AUC [3]: 36400 ng·h/mL
SMILES: COc1ccc2nc(COc3ccc(CC4SC(=O)NC4=O)cc3)n(C)c2n1.O=C(O)/C=C/C(=O)O (centres undefined)

AUC [3]: 141000 ng·h/mL
SMILES: COc1ccc2nc(COc3ccc(CC4SC(=O)NC4=O)cc3)n(C)c2n1.Cl (centres undefined)
Decrease [1]: 1%
Decrease [2]: 14.8%
Control (Rattus norvegicus [4]): 106%
Relative (Rattus norvegicus [4]): 0.33 g %
EC (3T3-L1): 0.11 µM
Absolute heart weight, % of control (Rattus norvegicus [5]): 111%
Heart weight absolute (Rattus norvegicus [5]): 0.68 g

SMILES: Cn1c(COc2ccc(CC3SC(=O)NC3=O)cc2)nc2cc(Cl)cnc21 (centres undefined)
Decrease [1]: 49.7%
EC (3T3-L1): 0.16 µM

SMILES: Cc1ccnc2c1nc(COc1ccc(CC3SC(=O)NC3=O)cc1)n2C (centres undefined)
Decrease [1]: -6.9%
Decrease [2]: -18.2%
EC (3T3-L1): 0.37 µM

SMILES: Cn1c(COc2ccc(CC3SC(=O)NC3=O)cc2)nc2cc(C(F)(F)F)cnc21 (centres undefined)
Decrease [1]: -26.4%
Decrease [2]: -0.7%
EC (3T3-L1): 0.073 µM

SMILES: CN(CCOc1ccc(CC2SC(=O)NC2=O)cc1)c1ccccn1 (centres undefined) [ROSIGLITAZONE]
Decrease [1]: 14.6%
Decrease [2]: 21.7%
Control (Rattus norvegicus [4]): 113%
Relative (Rattus norvegicus [4]): 0.36 g %
EC (3T3-L1): 0.09 µM
Absolute heart weight, % of control (Rattus norvegicus [5]): 119%
Heart weight absolute (Rattus norvegicus [5]): 0.76 g

SMILES: Cc1cc(C)c2nc(COc3ccc(CC4SC(=O)NC4=O)cc3)n(C)c2n1 (centres undefined)
Decrease [1]: 9.5%
Decrease [2]: 9.5%
EC (3T3-L1): 0.22 µM

SMILES: Cn1c(COc2ccc(CC3SC(=O)NC3=O)cc2)nc2ccc(-c3ccccc3)nc21 (centres undefined)
Decrease [1]: 38.1%
Decrease [2]: 15.5%
EC (3T3-L1): 0.36 µM

SMILES: Cn1c(CCCOc2ccc(CC3SC(=O)NC3=O)cc2)nc2cccnc21 (centres undefined)
Decrease [1]: -9.3%
Decrease [2]: -3%
EC (3T3-L1): 0.081 µM

SMILES: O=C1NC(=O)C(Cc2ccc(OCc3nc4cccnc4n3Cc3ccc(-c4ccccc4)cc3)cc2)S1 (centres undefined)
Decrease [1]: 11.4%
Decrease [2]: 3.8%
EC (3T3-L1): 0.92 µM

SMILES: Cn1c(Oc2ccc(CC3SC(=O)NC3=O)cc2)nc2cccnc21 (centres undefined)
Decrease [1]: 3.6%
Decrease [2]: -7%
EC (3T3-L1): 1.35 µM

SMILES: O=C1NC(=O)C(Cc2ccc(OCc3nc4ccc[nH]c-4n3)cc2)S1 (centres undefined)
Decrease [1]: 7.4%
Decrease [2]: 13.9%
EC (3T3-L1): 8.18 µM

SMILES: CC(C)Oc1ccc2nc(COc3ccc(CC4SC(=O)NC4=O)cc3)n(C)c2n1 (centres undefined)
Decrease [1]: -0.2%
Decrease [2]: 14.6%
EC (3T3-L1): 0.075 µM

SMILES: CCn1c(COc2ccc(CC3SC(=O)NC3=O)cc2)nc2cccnc21 (centres undefined)
Decrease [1]: 2.4%
Decrease [2]: -19.5%
EC (3T3-L1): 1.07 µM

SMILES: Cn1c(COc2ccc(CC3SC(=O)NC3=O)cc2)nc2cccnc21 (centres undefined)
Decrease [1]: 27.6%
Control (Rattus norvegicus [4]): 116%
Relative (Rattus norvegicus [4]): 0.36 g %
EC (3T3-L1): 0.13 µM
Absolute heart weight, % of control (Rattus norvegicus [5]): 128%
Heart weight absolute (Rattus norvegicus [5]): 0.78 g

SMILES: O=C1NC(=O)C(Cc2ccc(OCc3nc4cccnc4n3-c3ccccc3)cc2)S1 (centres undefined)
Decrease [1]: -3.4%
Decrease [2]: 3.9%
EC (3T3-L1): 2.56 µM

SMILES: O=C1NC(=O)C(Cc2ccc(OCc3nc4cccnc4n3Cc3ccc(Cl)cc3)cc2)S1 (centres undefined)
Decrease [1]: -8.5%
EC (3T3-L1): 0.71 µM

SMILES: Cn1c(CCOc2ccc(CC3SC(=O)NC3=O)cc2)nc2cccnc21 (centres undefined)
Decrease [1]: 13%
Decrease [2]: -5.6%
EC (3T3-L1): 0.65 µM

SMILES: Cn1c(COc2ccc(CC3SC(=O)NC3=O)cc2)nc2ccc(OCc3ccccc3)nc21 (centres undefined)
Decrease [1]: 18.8%
Decrease [2]: 20.3%
EC (3T3-L1): 0.067 µM

SMILES: Cn1c(COc2ccc(CC3SC(=O)NC3=O)cc2)nc2ccc(Cl)nc21 (centres undefined)
Decrease [1]: 47.6%
Control (Rattus norvegicus [4]): 116%
Relative (Rattus norvegicus [4]): 0.37 g %
EC (3T3-L1): 0.0009 µM
Absolute heart weight, % of control (Rattus norvegicus [5]): 123%
Heart weight absolute (Rattus norvegicus [5]): 0.74 g

SMILES: O=C1NC(=O)C(Cc2ccc(OCc3cn4ccccc4n3)cc2)S1 (centres undefined)
Decrease [1]: 12.7%
Decrease [2]: 5.9%
EC (3T3-L1): 5.09 µM

SMILES: Cn1c(COc2ccc(CC3SC(=O)NC3=O)cc2)nc2ccc(Sc3ccccc3)nc21 (centres undefined)
Decrease [1]: 14.7%
Decrease [2]: -21.2%
EC (3T3-L1): 0.067 µM

SMILES: Cn1c(COc2ccc(CC3SC(=O)NC3=O)cc2)nc2cc(Br)cnc21 (centres undefined)
Decrease [1]: 6.2%
EC (3T3-L1): 0.34 µM
